This passage reports Activity, Stability and inhibition results from ChEMBL document CHEMBL1926663, “Identification of new aminoacid amides containing the imidazo[2,1-b]benzothiazol-2-ylphenyl moiety as inhibitors of tumorigenesis by oncogenic Met signaling” (Eur J Med Chem, 2012).

The structures appear in SMILES notation. The source made the active and inactive calls. No cut-off for these calls is given here.

One data set concerns Hepatocyte. The data set can be described thus: Cytotoxicity against hepatocytes assessed as reduction in cell viability at 100 uM after 24 hrs by Cell Titer-Glo luminescent assay. In kind it is cell-based. In a few lines:
(§1)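 Primary embryonic cortical neuron and hepatocyte cultures exposed to compound for 24 h; viability read by Cell Titer Glo luminescence; quadruplicate.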
In general terms: ATP-based viability assays read luminescence as a measure of living cells.

A short description of data set [1]: Chemical stability in chloroform. In kind it is physicochemical.
Data set [2] can be described thus: Antitumor activity against human GTL16 cells xenografted in nude mouse assessed as reduction tumor weight at 10 to 30 mg/kg, ip administered for every 2 days for 21 days. In kind it is functional, GTL 16. Conditions: dose mg/kg 10-30; route intraperitoneal. Further details: scale not given: the % may be the effect or the level left.
Data set [3] has as its target Macrophage-stimulating protein receptor (Homo sapiens) (UniProt Q04912). Briefly: Inhibition of TEL-fused RON-mediated mouse BA/F3 cell proliferation at 1 uM after 48 hrs by cell titre blue based spectrophotometry. Conditions: BaF3. The essentials:
(§2)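 Ba/F3 cells expressing active kinase forms, or IL3-dependent; 2×10^4 cells/well; 1/2 serial dilutions from 0 to 10 µM (text also gives 0.1–40 µM); 48 h at 37 °C; Cell Titer Blue; absorbance at 490 nm with cell-free blank for background; proliferation as % of untreated cells; triplicate.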

Data set [4] concerns MDCK. Briefly: Cytotoxicity against HGF-stimulated […] MDCK cells at biologically active concentration. In kind it is cell-based.
Data set [5] is described as follows: Chemical stability in DMSO. In kind it is physicochemical.
A short description of data set [6]: Antitumor activity against human GTL16 cells xenografted in nude mouse assessed as reduction tumor weight at 30 mg/kg, ip administered for every 2 days for 21 days (reference value: 865.4 348.9 mg). In kind it is functional, GTL 16. As to conditions: route intraperitoneal.
The target in data set [7] is Hepatocyte growth factor receptor (Homo sapiens) (UniProt P08581). Conditions: BaF3; 1 uM.
Data set [8] in a line: Cytotoxicity against cortical neurons assessed as reduction in cell viability at 100 uM after 24 hrs by Cell Titer-Glo luminescent assay. As to conditions: cortical neurone. The essentials: as §1
The test system of a further data set is Mus musculus. The data set can be described thus: Toxicity in human GTL16 cells xenografted nude mouse assessed as reduction of body weight at 10 to 30 mg/kg, ip administered for every 2 days for 21 days. In kind it is organism-based. Further details: dose 10-30 mg/kg, route intraperitoneal. As to conditions: in vivo. A general note: Xenograft models place foreign cells or tissue in a host animal.

In data set [9] the target is Hepatocyte growth factor receptor (Homo sapiens) (UniProt P08581). Conditions: 10 uM.
The test system of a further data set is GTL 16. Briefly: Cytotoxicity against serum-starved human GTL16 cells assessed as reduction of cell survival after 48 hrs by Cell Titer-Glo luminescent assay. In kind it is functional, cell-based.
Data set [10] can be described thus: Antitumor activity against human GTL16 cells xenografted in nude mouse assessed as reduction tumor weight at 10 mg/kg, ip administered for every 2 days for 21 days (reference value: 865.4 348.9 mg). In kind it is functional, GTL 16. As to conditions: route intraperitoneal.
Data set [11] concerns MDCK. Briefly: Cytotoxicity against HGF-stimulated […] MDCK cells at 50 to 100 fold higher biologically active concentration. In kind it is cell-based.
The nature of data set [12]: Chemical stability in solid state. In kind it is physicochemical.
In the next data set the test system is MCF7. Briefly: Cytotoxicity against serum-starved human MCF7 cells over-expressing ErbB2 cells assessed as reduction of cell survival at 10 to 30 uM after 48 hrs by Cell Titer-Glo luminescent assay. In kind it is functional, cell-based.
Data set [13] is described as follows: Chemical stability in methanol. In kind it is physicochemical.
Data set [14] deals with Hepatocyte growth factor receptor (Homo sapiens) (UniProt P08581). Conditions: HepG2, 10 uM.
For data set [15] the target is unchanged. As to conditions: 1 uM.
The subject of another data set is BT-474. The data set can be described thus: Cytotoxicity against serum-starved human BT474 cells assessed as reduction of cell survival at 10 to 30 uM after 48 hrs by Cell Titer-Glo luminescent assay. In kind it is functional, cell-based. In a few lines:
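Cells were held in serum-free medium for 24 h, then exposed to compound for 48 h. Viability was read by CellTiter-Glo luminescence, and data come from three independent experiments run in duplicate. BT474 was routinely maintained in RPMI with 4 mM L-glutamine, 10% FBS and penicillin/streptomycin at 37 °C under 5% CO2.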

Data set [16] deals with Epidermal growth factor receptor (Homo sapiens) (UniProt P00533). The data set can be described thus: Inhibition of ErbB1 phosphorylation in human BT474 cells at 1 to 10 uM pretreated overnight prior to HGF stimulation by Western blot analysis. As to conditions: BT-474. In kind it is cell-based. The essentials:
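BT-474 cells starved, pretreated overnight with compound at 1, 3, 10 µM, then HGF 20 ng/ml; total extracts immunoblotted for phospho-ErbBs; ERK as loading control.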
On the technique in general: In western blotting, separated proteins are transferred to a membrane and probed.

A further data set relates to HepG2. Briefly: Cytotoxicity against serum-starved human HepG2 cells assessed as reduction of cell survival after 48 hrs by Cell Titer-Glo luminescent assay. In kind it is functional, cell-based.
The next data set concerns BaF3. Briefly: Antiproliferative activity against IL3-stimulated mouse BA/F3 cells at 1 uM after 48 hrs by cell titre blue based spectrophotometry. In kind it is functional. In a few lines:
as §2

The inhibition is the share of the control response that was lost under treatment. For `O=C(Cc1cc(C(F)(F)F)cc(C(F)(F)F)c1)N[C@@H](Cc1ccccc1)C(=O)Nc1ccc(-c2cn3c(n2)sc2ccccc23)cc1`, the Activity in the data set on Hepatocyte is given as 28%; in data set [2], 70%; in the data set on MDCK [4] it was “Non-toxic”; in data set [6] it was 234.8 mg; in data set [8] it was 12%; with Mus musculus, “Non-toxic”. The Activity result in the data set on GTL 16 was “Dose-dependent effect”; in [10], 268.8 mg; in the data set on MDCK [11], “Toxic”; in the data set with HepG2 it was “Dose-dependent effect”. For the same compound, the Stability result in [1], in [5], in data set [12] and in data set [13] was “Stable” in each case. Besides, the inhibition entry in data set [3] and in [7] was “Active” in each case. Besides, the inhibition in [9] stood at 53%; in data set [14], 30%; in data set [15], 21%. For the same compound, the result in the data set with MCF7 and with BT-474 was inactive. Further, in [16], the inhibition result is “inactive”. The result in the data set with BaF3 was Active.
